Assays:
[1] = target: Protease (Human immunodeficiency virus 1, UniProt Q9YQ12); assay: Inhibition of wild type HIV1 protease by FRET
[2] = tested on: Human immunodeficiency virus 1; assay: Antiviral activity against multidrug resistant Human immunodeficiency virus 1 harboring protease M46I, I54V, V82A and L90M mutant; assay type: functional, organism-based
Method in brief: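 Drug susceptibility assay run by an outside contract lab. Panel: patient-derived wild-type HIV-1 clades A, B and C; MDR1 carrying protease M46I, I54V, V82A, L90M; MDR control MDRC4; and an NL4-3-derived clade B wild-type control (CNDO). The PR/RT regions of these strains were sequenced and deposited.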

[3] = tested on: Human immunodeficiency virus 1; assay: Antiviral activity against Human immunodeficiency virus 1 clade C isolated from HIV-AIDS patient; assay type: functional, organism-based
[4] = tested on: Human immunodeficiency virus 1; assay: Antiviral activity against multidrug resistant Human immunodeficiency virus 1 MDRC4; assay type: functional, organism-based
[5] = tested on: Human immunodeficiency virus 1; assay: Antiviral activity against Human immunodeficiency virus 1 clade B isolated from HIV-AIDS patient; assay type: functional, organism-based
[6] = tested on: Human immunodeficiency virus 1; assay: Antiviral activity against Human immunodeficiency virus 1 clade A isolated from HIV-AIDS patient; assay type: functional, organism-based
[7] = tested on: Human immunodeficiency virus 1; assay: Antiviral activity against wild type Human immunodeficiency virus 1; assay type: functional, organism-based

Chain of Protease (Q9YQ12 whole entry): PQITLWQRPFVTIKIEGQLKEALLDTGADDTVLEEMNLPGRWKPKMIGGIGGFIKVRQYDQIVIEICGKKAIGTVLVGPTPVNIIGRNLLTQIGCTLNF

SMILES | Ki [1] [nM] | EC50 [2] [nM] | EC50 [3] [nM] | EC50 [4] [nM] | EC50 [5] [nM] | EC50 [6] [nM] | EC50 [7] [nM]
CC(C)CN(C[C@@H](O)[C@H](Cc1ccccc1)NC(=O)[C@@H]1CN(c2ccc(F)cc2F)C(=O)O1)S(=O)(=O)c1ccc2c(c1)OCO2 | 0.347 |  |  |  |  |  | 
CC(C)CN(C[C@@H](O)[C@H](Cc1ccccc1)NC(=O)[C@@H]1CN(c2ccc(F)cc2F)C(=O)O1)S(=O)(=O)c1ccc(N)cc1 | 0.385 |  |  |  |  |  | 
CC(C)CN(C[C@@H](O)[C@H](Cc1ccccc1)NC(=O)[C@@H]1CN(c2cccc(C(F)(F)F)c2)C(=O)O1)S(=O)(=O)c1ccc2ncsc2c1 |  | 57.6 | 32.5 | 53.4 | 9.9 | 16.1 | 13.5
CC(=O)c1cccc(N2C[C@@H](C(=O)N[C@@H](Cc3ccccc3)[C@H](O)CN(CC(C)C)S(=O)(=O)c3ccc4c(c3)OCO4)OC2=O)c1 | 0.006 |  |  |  |  |  | 
CC(C)CN(C[C@@H](O)[C@H](Cc1ccccc1)NC(=O)[C@@H]1CN(c2cccc(S(C)(=O)=O)c2)C(=O)O1)S(=O)(=O)c1ccc2ncsc2c1 |  | 9.4 | 5.7 | 10.5 | 3.5 | 4.1 | 5
CC(C)CN(C[C@@H](O)[C@H](Cc1ccccc1)NC(=O)[C@@H]1CN(c2ccccc2)C(=O)O1)S(=O)(=O)c1ccc(N)cc1 | 0.53 |  |  |  |  |  | 
CC(C)CN(C[C@@H](O)[C@H](Cc1ccccc1)NC(=O)[C@@H]1CN(c2cccc(N)c2)C(=O)O1)S(=O)(=O)c1ccc2ncsc2c1 |  | 11.9 | 2.5 | 14.6 | 1.3 | 2.6 | 1.7
CC(C)CN(C[C@@H](O)[C@H](Cc1ccccc1)NC(=O)[C@@H]1CN(c2ccc(F)cc2)C(=O)O1)S(=O)(=O)c1ccc(N)cc1 | 0.448 |  |  |  |  |  | 
CC(=O)c1cccc(N2C[C@@H](C(=O)N[C@@H](Cc3ccccc3)[C@H](O)CN(CC(C)C)S(=O)(=O)c3ccc(CO)cc3)OC2=O)c1 | 0.236 |  |  |  |  |  | 
CC(C)CN(C[C@@H](O)[C@H](Cc1ccccc1)NC(=O)[C@@H]1CN(c2cccc(N)c2)C(=O)O1)S(=O)(=O)c1ccc2c(c1)OCO2 |  | 27.9 | 12.3 | 35.4 | 2.8 | 6.1 | 7.1
CC(C)CN(C[C@@H](O)[C@H](Cc1ccccc1)NC(=O)[C@@H]1CN(c2ccc(F)cc2F)C(=O)O1)S(=O)(=O)c1ccc(CO)cc1 | 0.212 |  |  |  |  |  | 
CC(C)CN(C[C@@H](O)[C@H](Cc1ccccc1)NC(=O)[C@@H]1CN(c2cccc([N+](=O)[O-])c2)C(=O)O1)S(=O)(=O)c1ccc2ncsc2c1 |  | 33.8 | 16.3 | 37.7 | 5.7 | 11.5 | 7.3
CC(=O)c1cccc(N2C[C@@H](C(=O)N[C@@H](Cc3ccccc3)[C@H](O)CN(CC(C)C)S(=O)(=O)c3ccc4ncsc4c3)OC2=O)c1 |  | 32.3 | 10.1 | 34.7 | 4.2 | 9.7 | 6.5
COC(=O)Nc1cccc(N2C[C@@H](C(=O)N[C@@H](Cc3ccccc3)[C@H](O)CN(CC(C)C)S(=O)(=O)c3ccc4ncsc4c3)OC2=O)c1 |  | 10.8 | 3 | 13 | 1.6 | 2.4 | 1.2
CC(=O)Nc1cccc(N2C[C@@H](C(=O)N[C@@H](Cc3ccccc3)[C@H](O)CN(CC(C)C)S(=O)(=O)c3ccc4ncsc4c3)OC2=O)c1 |  | 25.4 | 9.5 | 29.5 | 7.7 | 10.1 | 5.8
CC(C)CN(C[C@@H](O)[C@H](Cc1ccccc1)NC(=O)[C@@H]1CN(c2ccccc2)C(=O)O1)S(=O)(=O)c1ccc2ncsc2c1 |  | 113 | 40.9 | 123 | 14.1 | 29.8 | 21.5
COc1ccc(S(=O)(=O)N(CC(C)C)C[C@@H](O)[C@H](Cc2ccccc2)NC(=O)[C@@H]2CN(c3cccc(N)c3)C(=O)O2)cc1 |  | 19 | 9.4 | 36.4 | 3 | 8.5 | 4
CC(=O)Nc1cccc(N2C[C@@H](C(=O)N[C@@H](Cc3ccccc3)[C@H](O)CN(CC(C)C)S(=O)(=O)c3ccc4c(c3)OCO4)OC2=O)c1 |  | 41.9 | 21.1 | 46.9 | 6.3 | 9 | 10.9
CC(C)CN(C[C@@H](O)[C@H](Cc1ccccc1)NC(=O)[C@@H]1CN(c2cccc(OC(F)(F)F)c2)C(=O)O1)S(=O)(=O)c1ccc2ncsc2c1 |  | 104 | 57.8 | 111 | 12.7 | 32.5 | 22.1
COc1ccc(S(=O)(=O)N(CC(C)C)C[C@@H](O)[C@H](Cc2ccccc2)NC(=O)[C@@H]2CN(c3cccc(S(C)(=O)=O)c3)C(=O)O2)cc1 |  | 14.4 | 9.6 | 18.6 | 4.7 | 7.3 | 5.5
CC(C)CN(C[C@@H](O)[C@H](Cc1ccccc1)NC(=O)[C@@H]1CN(c2ccc(F)c(F)c2)C(=O)O1)S(=O)(=O)c1ccc(CO)cc1 | 0.33 |  |  |  |  |  | 
CC(C)CN(C[C@@H](O)[C@H](Cc1ccccc1)NC(=O)O[C@H]1CO[C@H]2OCC[C@H]21)S(=O)(=O)c1ccc(N)cc1 |  | 0.5 | 0.4 |  | 0.4 | 0.6 | 0.4
CC(=O)c1ccc(N2C[C@@H](C(=O)N[C@@H](Cc3ccccc3)[C@H](O)CN(CC(C)C)S(=O)(=O)c3ccc(CO)cc3)OC2=O)cc1 | 0.317 |  |  |  |  |  | 
CC(C)CN(C[C@@H](O)[C@H](Cc1ccccc1)NC(=O)[C@@H]1CN(c2ccccc2)C(=O)O1)S(=O)(=O)c1ccc(CO)cc1 | 0.252 |  |  |  |  |  | 
COc1ccc(S(=O)(=O)N(CC(C)C)C[C@@H](O)[C@H](Cc2ccccc2)NC(=O)[C@@H]2CN(c3ccccc3)C(=O)O2)cc1 | 0.1 |  |  |  |  |  | 
CC(C)CN(C[C@@H](O)[C@H](Cc1ccccc1)NC(=O)[C@@H]1CN(c2cccc(F)c2)C(=O)O1)S(=O)(=O)c1ccc(CO)cc1 | 0.319 |  |  |  |  |  | 
CC(C)CN(C[C@@H](O)[C@H](Cc1ccccc1)NC(=O)[C@@H]1CN(c2cccc(S(C)(=O)=O)c2)C(=O)O1)S(=O)(=O)c1ccc2c(c1)OCO2 |  | 13.6 | 7.6 | 12.1 | 3.5 | 7.8 | 4
